Article PMC7641749 (Nucleic Acids Research, 2020)

Assays:
[1] = tested on: DROSHA; test: Co-IP of overexpressed DROSHA with ERH; type: binding, human; details: ectopic DROSHA co-expressed with C-terminal tail of DGCR8
Outline: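 HEK293E cells at 50% confluence were transfected with 5 μg total of Flag-, HA- or myc-tagged plasmids using branched/linear PEI (1:1) and harvested after 2 days. Anti-Flag, anti-HA or protein G-bound anti-myc beads were incubated with lysate 1–2 h at 4°C, washed three times and eluted in SDS buffer for western blot.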

[2] = tested on: miR-144–451a; test: ERH rescue experiment, qRT-PCR; type: cell-based, human; details: ERH ectopically expressed in ERH-depleted HEK293E cells, shERH, n = 3
Outline: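 HEK293E cells at 50% confluence got shERH (3′UTR-targeting) plasmid with Fugene HD for 48 h, then were trypsinized and counted. 4E5 cells were co-transfected with 2.5 μg total of shERH, pri-miRNA expression plasmid and wild-type or homodimerization-mutant ERH plasmid (1:2:2) using 5 μl Fugene HD. Total RNA was harvested 48 h later for qRT-PCR.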

[3] = tested on: DGCR8; test: Co-IP of ERH and DGCR8 in DROSHA knock-out cells; type: binding, human; details: HCT116 DROSHA knock-out cells
Outline: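 HCT116 wild-type and DROSHA knock-out cells were grown in McCoy's 5A with 9% FBS. Proteins were boiled at 95°C for 5 min, separated on 8–16% Tris–glycine gels and transferred to PVDF. Detection was by infrared imaging or chemiluminescence.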

## Enhancer of Rudimentary Homolog [ERH]
[1]
  interaction between DROSHA and ERH: could not detect meaningful interaction
[2]
  expression of miR-144: without significantly altering miR-144 expression
  expression of miR-451a: increased the expression of miR-451a
[3]
  interaction between ERH and DGCR8: not affected by the absence of DROSHA
